hIAP act = increases human intestinal alkaline phosphatase activity; P09923; purified human IAP, CDP-Star luminescence, 30 min; stronger effect = higher value; 1 = vehicle-only enzyme, 0 = enzyme-free background; activation factor at 10 µM; actives 0.16% (n = 330,000); AID 2524;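 active means activation factor of the enzyme at least 2-fold when tested at 20 µM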
Target sequence (P09923 whole entry, looked up): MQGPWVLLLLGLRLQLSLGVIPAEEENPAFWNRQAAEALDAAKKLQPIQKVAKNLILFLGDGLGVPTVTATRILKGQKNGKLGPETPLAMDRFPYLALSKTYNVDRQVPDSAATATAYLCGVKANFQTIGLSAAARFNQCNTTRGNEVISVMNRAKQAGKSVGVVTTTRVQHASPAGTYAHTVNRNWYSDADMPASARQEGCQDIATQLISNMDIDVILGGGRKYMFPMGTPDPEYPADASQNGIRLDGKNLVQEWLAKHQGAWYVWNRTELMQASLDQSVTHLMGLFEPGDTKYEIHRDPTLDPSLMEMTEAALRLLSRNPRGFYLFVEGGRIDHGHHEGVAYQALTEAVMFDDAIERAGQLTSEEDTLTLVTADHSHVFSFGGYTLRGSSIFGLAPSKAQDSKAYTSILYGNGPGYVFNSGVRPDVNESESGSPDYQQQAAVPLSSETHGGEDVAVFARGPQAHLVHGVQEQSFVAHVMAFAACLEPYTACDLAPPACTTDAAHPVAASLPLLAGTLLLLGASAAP
mIAP block = mouse IAP inhibition | inhibition, % at 10 µM | purified mouse IAP, CDP-Star luminescence, 30 min | actives 0.2% (n = 330,000);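 active means inhibition of at least 40% at 10 µM in the primary screen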
hIAP block = human IAP inhibition | P09923 | purified IAP, CDP-Star luminescence, 30 min | inhibition, % at 10 µM | actives 0.12% (n = 330,000);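 active means inhibition reaching a set limit with compound at 10 µM in the primary screen, cut at about 35% in these data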
bIAP inh = intestinal alkaline phosphatase (bovine) inhibition. purified bovine IAP, CDP-star luminescence, 30 min. 190,000 tested, under 10 active. AID 1019. inhibition, % at 20 µM;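 active means over 50% inhibition of intestinal alkaline phosphatase at 20 µM in the single-dose screen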
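Incubation: 30 min reaction at room temperature / Material: purified bovine intestinal alkaline phosphatase (IAP) enzyme / Input: enzyme at 1/65,000,000 dilution / Dosing: 20 µM single dose / Signal: CDP-star luminescence signal / Reagent: CDP-star chemiluminescent phosphatase substrate, 30 µM final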
mIAP activ = increases mouse intestinal alkaline phosphatase activity. muIAP, CDP-Star luminescence, 30 min; stronger effect = higher value; 1 = vehicle-only enzyme signal, 0 = enzyme-free wells. activation factor at 10 µM. actives 0.24% (n = 330,000). AID 2805;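 active means activation factor of at least 2 at 20 µM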
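also added = chemiluminescent substrate CDP-Star | test system = mouse IAP enzyme | signal = chemiluminescence readout | compound = DMSO-dissolved test compounds | incubation = 30 min at room temperature | benchmarks = DMSO wells, no-enzyme wells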
bIAP activator = intestinal alkaline phosphatase (bovine) activation; purified bovine IAP, CDP-star luminescence, 30 min; stronger effect = higher value; fold of DMSO-control signal, blank-subtracted; AID 1016; activation factor at 20 µM; actives 0.17% (n = 200,000);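 active means activation factor of 2 or more at 20 µM, a signal rise over negative controls twice the positive control's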
hIAP act conf = human IAP activation confirmation; shares compounds with hIAP act; purified IAP, CDP-Star luminescence, 30 min; stronger effect = lower value; AID 434926; actives 10% (n = 880); activation (%Activity, negative = activation), % at 8.3 µM;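 active means at least twofold enzyme activation in any of six single-dose repeats, which the averaged readout prints as negative percent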
mIAP inh conf = mouse IAP inhibition confirmation | actives 4.7% (n = 11,000) | purified mouse IAP, CDP-Star luminescence, 30 min | inhibition, % at 10 µM | shares compounds with mIAP block;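 active means inhibition of at least 40% at 10 µM in either of the two replicates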
Each line names hits and unclear results; the compound was inactive in the other large screens (follow-up assays come after a bar, where shown). Rows were chosen to be rich in hits. Some 0.77% of all compounds tested hit in one or more screens of this group.

O=C(NC1CCCCC1)Oc1cc2oc(=O)sc2cc1Cl	mIAP block 61 (no result: bIAP inh, bIAP activator) | mIAP inh conf 76
CN1C(=O)NC(=O)/C(=C/c2ccc([N+](=O)[O-])o2)C1=O	mIAP block 41.9 (no result: bIAP inh, bIAP activator) | mIAP inh conf 41.5
COC(=O)C1=C(c2ccc(F)cc2OCc2ccccc2)C[C@@H]2CC[C@H]1N2C(=O)N1CCC(O)CC1	none (no result: bIAP inh, bIAP activator)
C=CCN1C(=O)NC(=O)/C(=C\c2ccc(-c3ccccc3[N+](=O)[O-])o2)C1=O	none
O=C(CCNC(=O)N1C[C@H]2C[C@@H](C1)c1cccc(=O)n1C2)Nc1cccc(Cl)c1	none (no result: bIAP inh, bIAP activator)
Cc1nc2ccccc2c(=O)n1-c1ccc(-c2ccccc2)cc1	none (no result: bIAP inh, bIAP activator)
CN1C(=O)NC(=O)/C(=C\c2ccc([N+](=O)[O-])o2)C1=O	mIAP block 44.0 | mIAP inh conf 56.1
CCN(CC)c1ccc(/C=C2/C(=O)NC(=O)N(Cc3ccco3)C2=O)cc1	mIAP block 61 | mIAP inh conf 46
CCN(CC)c1ccc(/C=C2\C(=O)NC(=O)N(CC3CCCO3)C2=O)cc1 (stereo not given)	none (no result: bIAP inh)
COC(=O)C1=C(c2ccc(F)cc2OCc2ccccc2)C[C@@H]2CC[C@H]1N2C(=O)NCCOc1ccc(OC)cc1	none (no result: bIAP inh, bIAP activator)
O=C1NC(=O)N(Cc2ccco2)C(=O)/C1=C\c1cccn1CCOc1ccc(Cl)cc1	mIAP block 49 | mIAP inh conf 50
O=C(Nc1cccc(Cl)c1)OC1CN2CCC1CC2 (stereo not given)	mIAP activ 4.42 (no result: bIAP inh, bIAP activator)
O=C/C=C/c1ccccc1	none (no result: bIAP inh, bIAP activator)
CN=C(SCC(=O)c1cccc(Cl)c1)c1c(O)n(C)c(=O)n(C)c1=O	none (no result: bIAP inh, bIAP activator)
O=C1NC(=O)N(Cc2ccccc2)C(=O)/C1=C/C=C/c1ccco1	mIAP block 57 (no result: bIAP inh, bIAP activator) | mIAP inh conf 66
COc1cc(/C=C/[N+](=O)[O-])ccc1O	mIAP block 46
COc1ccc(C(CNC(=O)CCc2ccsc2)N(C)C)cc1 (stereo not given)	none (no result: bIAP inh, bIAP activator)
CCN(CC)c1ccc(/C=C2\C(=O)NC(=O)N(Cc3ccco3)C2=O)cc1	mIAP block 49.3 | mIAP inh conf 53.2
CCOC(=O)c1c(-n2c(C)cc(C=C3C(=O)NC(=S)NC3=O)c2C)sc2c1CCCC2	mIAP block 51 (no result: bIAP inh)
NC(Cc1cc(O)c(O)cc1O)C(=O)O (stereo not given)	mIAP block 84 (no result: bIAP inh, bIAP activator) | mIAP inh conf 88
CN1C(=O)C(=Cc2ccc(N3CCCCCC3)o2)C(=O)N(C)C1=S	mIAP block 43.1
O=C1NC(=S)NC(=O)C1C/C=C/c1ccccc1	mIAP block 42
Cc1ccc(/C=C2/C(=O)NC(=O)N(C)C2=O)cc1	none
COC(=O)C1=C(c2cccc(OC)c2OC)C[C@@H]2CC[C@H]1N2C(=O)NCCCOC(C)C	none (no result: bIAP inh, bIAP activator)
CNS(=O)(=O)c1ccc(-c2ccc(C=C3C(=O)NC(=O)NC3=O)o2)cc1	none (no result: bIAP inh, bIAP activator)
CCOCN(C(=O)CCl)c1c(C)cccc1CC	none (no result: bIAP inh, bIAP activator)
CCN(CC)C(=O)c1ccc(NC(=O)C2=C(C)OCCS2)cc1	none (no result: bIAP inh, bIAP activator)
O=C1NC(=O)N(Cc2ccco2)C(=O)/C1=C/c1ccc(-c2cccc([N+](=O)[O-])c2)o1	mIAP block 61 | mIAP inh conf 68
O=C(O)Cn1cc(/C=C2\C(=O)NC(=O)N(Cc3ccco3)C2=O)c2ccccc21	mIAP block 56.9 | mIAP inh conf 57.9
Oc1ccccc1-[n+]1c(-c2ccccc2)cc(-c2ccccc2)c(O)c1-c1ccccc1	none (no result: bIAP inh, bIAP activator)
CN1C(=O)NC(=O)/C(=C/c2ccc([N+](=O)[O-])s2)C1=O	mIAP block 46.1 (no result: bIAP inh, bIAP activator) | mIAP inh conf 44.9
C/C=C/CC#N	none (no result: bIAP inh, bIAP activator)
Cc1cccc(C(O)(C(=O)NNC(=O)CN2CCN(C)CC2)c2cccc(C)c2)c1	bIAP activator 2.3
CCOc1ccc2nc(N=Nc3c(O)[nH]c(=S)[nH]c3=O)sc2c1	mIAP block 44
O=C1NC(=S)NC(=O)C1=Cc1ccc2c(c1)CCN2CCCCl	mIAP block 66 (no result: bIAP inh, bIAP activator) | mIAP inh conf 73
O=C1NC(=O)N(c2ccccc2F)C(=O)/C1=C/c1ccc(Sc2nc3ccccc3[nH]2)o1	none (no result: hIAP act, mIAP block, hIAP block, mIAP activ)
COc1cccc(N2C(=O)NC(=O)/C(=C/c3ccc([N+](=O)[O-])s3)C2=O)c1	mIAP block 48 (no result: bIAP inh, bIAP activator) | mIAP inh conf 51
N[C@@H](CCl)C(=O)O	none (no result: bIAP inh, bIAP activator)
N#CC(C#N)=Cc1ccc(O)c(O)c1	mIAP block 45.9 (no result: bIAP inh, bIAP activator) | mIAP inh conf 65.9
CCN(CC)c1ccc(/C=C2/C(=O)NC(=O)N(CC3CCCO3)C2=O)cc1 (stereo not given)	none
COC1=CC(=O)[C@]2(C=C1OC)OC[C@@H]1Oc3c(ccc4c3C=CC(C)(C)O4)C(=O)[C@@H]12	none (no result: bIAP inh, bIAP activator)
NS(=O)(=O)c1ccc(-c2ccc(C=C3C(=O)NC(=O)NC3=O)o2)cc1	mIAP block 64.5 (no result: bIAP inh, bIAP activator)
CCOC(=O)c1[nH]c2ccc(OC)cc2c1C(SCC(=O)O)c1ccc(C(F)(F)F)cc1 (stereo not given)	none (no result: bIAP inh, bIAP activator)
N/C(=N\[N+](=O)[O-])N/N=C/c1ccc(O)cc1	none
